# Only some compounds are listed: those with a hit (about 1.3% of all), similar ones and a draw of the others.
# Rad51 HR inh = Rad51 (human) homologous recombination inhibition; Q06609; hRad51 DNA strand exchange, fluorescence dequenching; inhibition, % at 10 µM; 200,000 tested, 0.085% active; AID 1385;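 active = inhibition above 40% at the single screening dose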;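 note: 0% = DMSO control wells and 100% = blanks with heterologous ssDNA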
#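 Assay system: Human Rad51 nucleoprotein filaments preassembled on unlabelled ssDNA | Reagent: Donor/quencher-labelled 47-bp dsDNA substrate | Doses: One concentration, 10 µM final | Times: 37 °C 15-min filament assembly, 30-min compound preincubation, 15-min exchange | Technique: Fluorescein emission 520 nm, excitation 485 nm | Benchmarks: Plate control and blank wells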
# PERK inh = human PERK inhibition, primary cell-based screen; CHO PERK-DD fusion, SEAP luminescence translation reporter; inhibition, % at 5.6 µM; Q9NZJ5; 220,000 tested, 0.17% active;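 active = inhibition above the mean inhibition of all tested compounds plus 3 SD, set separately per screening campaign, cut at about 2.9% in these data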;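 note: PERK kinase domain activated by AP20187 dimerizer at 100 nM; 0% = DMSO with dimerizer and 100% = rapamycin at 8.4 µM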
# PKD1 kinase inh = PKD1 (human) kinase inhibition; Q15139; PKD1 kinase fluorescence polarization assay; 200,000 tested, 0.056% active; inhibition, % (concentration not given with the values); in the data active = inhibition above about 50%
# MDM2 E3 inh = blocks human Mdm2 ubiquitin ligase activity; Q00987; AID 1230; 210,000 tested, 0.11% active; cell-based MDM2 ubiquitination luciferase reporter, 2 h; 0 = plate control, 100 = twice control, blank-subtracted; signal enhancement, % at 5 µM;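 active = signal enhancement of 30% or more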;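 note: luminescence tracks abundance of the self-degrading MDM2-luciferase fusion protein; higher signal means inhibition of MDM2 E3 ligase activity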
# Target sequence (Q00987 whole entry, looked up, the tested form may be a part): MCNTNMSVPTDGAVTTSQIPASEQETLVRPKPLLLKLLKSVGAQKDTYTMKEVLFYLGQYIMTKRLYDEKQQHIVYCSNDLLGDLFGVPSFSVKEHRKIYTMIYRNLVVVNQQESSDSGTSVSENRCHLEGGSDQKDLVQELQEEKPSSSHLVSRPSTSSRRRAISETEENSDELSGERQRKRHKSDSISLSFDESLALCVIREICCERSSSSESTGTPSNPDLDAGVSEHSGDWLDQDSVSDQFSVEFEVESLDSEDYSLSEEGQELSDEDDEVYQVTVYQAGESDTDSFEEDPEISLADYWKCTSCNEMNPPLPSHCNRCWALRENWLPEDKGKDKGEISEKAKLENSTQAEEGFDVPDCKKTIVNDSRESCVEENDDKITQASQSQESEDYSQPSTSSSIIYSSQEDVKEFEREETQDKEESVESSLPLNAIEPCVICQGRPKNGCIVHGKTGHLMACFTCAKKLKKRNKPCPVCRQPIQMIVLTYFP
#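 Assay system: stable mammalian line carrying autodegrading MDM2–luciferase fusion reporter; Input: 2000 cells in each well; Compound dosing: single-point 5 µM; Schedule: 2 h compound exposure at 37 °C; Signal: SteadyLite luciferase luminescence after 15 min room-temperature reagent incubation; Evaluation: % luminescence enhancement versus blank-corrected plate control mean; Benchmarks: plate controls and plate blanks.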
# Hck Nef HTS = human Hck-Nef kinase inhibition. P08631. Recombinant Hck-YEEI plus Nef, Z-Lyte FRET kinase assay. inhibition, % at 20 µM. 220,000 tested, 0.68% active. AID 463187;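 active = Hck-Nef kinase inhibition above about 50%, limit read from the data; inactive = inhibition below that limit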;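 note: 0% = DMSO with Hck plus Nef and 100% = Hck alone without Nef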
# TAG inh = inhibitors of triacylglycerol accumulation; H9c2 cells, Nile Red lipid (TAG) fluorescence; cells loaded with 200 µM oleic acid; 230,000 tested, 0.66% active; inhibition, % at 12.5 µM;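 active = pattern-corrected inhibition of lipid staining of at least 50% with the nuclear-stain viability signal not falling by more than 50%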;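 note: 0% = DMSO wells and 100% = triacsin C control wells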
# Hck Nef conf = Hck-Nef kinase inhibition, confirmation | shares compounds with Hck Nef HTS | Recombinant Hck-YEEI:Nef, Z-Lyte FRET kinase assay | calls only at 10 µM | 1,300 tested, 28% active | AID 463188;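 active = average inhibition of at least 50%, with Z-scores no higher than 3 in both the phospho-tyrosine peptide and fluorescence counterscreens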
# The depositor's hits bear a star; i = inactive; . = not tested or not shown; + = active, no number.
SMILES,Rad51 HR inh,PERK inh,PKD1 kinase inh,MDM2 E3 inh,Hck Nef HTS,TAG inh,Hck Nef conf
Cc1cc(NC(=O)NC(C)(C(F)(F)F)C(F)(F)F)no1,-7,1,.,-13,19,-9,.
O=S1(=O)C=C(Sc2nc3ccccc3s2)c2ccccc21,7,1,-5,52*,7,.,.
CC(C)(O)[C@@H]1[C@@H]2C[C@@]3(CC[C@]4(C)C(CCC5[C@@]6(C)CC[C@H](O)C(C)(C)C6CC[C@]54C)[C@@H]13)C(=O)O2 (stereo partly specified),-8,.,.,.,.,.,.
CN(C)c1ccc(/C=C/c2ccc3ccccc3[n+]2C)cc1,12,-1,-3,-53,4,.,.
Cc1ccc(/C=C2/SC(=S)N(c3ccc(S(=O)(=O)Nc4nccs4)cc3)C2=O)cc1,.,1,.,-6,59*,2,i
CCC1=C[C@H]2CN(C1)Cc1c([nH]c3ccccc13)[C@@](C(=O)OC)(c1cc3c(cc1OC)N(C)[C@H]1[C@@](O)(C(=O)OC)[C@H](OC(C)=O)[C@]4(CC)C=CCN5CC[C@]31[C@@H]54)C2,6,.,.,.,.,.,.
Cc1cc(O)c(-c2cc(C(=O)Nc3sc4c(c3C(=O)NCc3ccco3)CCC4)[nH]n2)cc1C,4,0,.,.,59*,50,i
Cn1c(=O)c2c(SCc3cccc(C(F)(F)F)c3)nc(-c3ccco3)nc2n(C)c1=O,.,1,1,-14,3,.,.
COc1ccccc1NC(=O)Cn1c(O)c(N=NC(=O)c2ccccc2O)c2ccccc21,.,1,-10,-5,91*,1,i
COCC(C)n1c(C)cc(C(=O)COC(=O)c2cc(=O)[nH]c3ccccc23)c1C (stereo unspecified),.,.,.,.,.,-6,.
CC1=NNC(=O)/C1=C\c1cn(-c2ccccc2)nc1-c1ccccc1,-3,0,-1,8,181*,3,+
COc1cccc(/C=N/Nc2ncnc3c2[nH]c2ccc(C)cc23)c1OC,-1,-2,.,-7,66*,29,i
CC(=O)Nc1sc2c(c1-c1nc3ccccc3s1)CCN(C(C)C)C2,.,0,2,-19,-37,92*,.
CCCc1nc2cc(CC(=O)OC)ccc2o1,2,3.1*,-8,3,0,.,.
COc1cc(-c2nc(-c3ccc(NC(=O)c4ccc5c(c4)OCO5)cc3)no2)cc(OC)c1OC,-2,0,-9,3,84*,93*,+
COc1cc(C(=O)N2CCN(c3cccc(C)c3C)CC2)cc(OC)c1OC,4,0,0,1,18,56*,.
Cc1nn(C)c(C(=O)N/N=C/c2cccc(Oc3ccccc3)c2)c1Br,.,.,.,.,.,-1,.
CCOc1cc(-c2nc3ccccc3s2)ccc1O,-4,-1,.,-6,+,-7,.
O=[N+]([O-])c1cc(-c2ncccn2)cs1,-5,1,-13,3,4,.,.
N#Cc1c(-c2ccccc2Cl)c2c([nH]c1=O)-c1ccccc1OC2,-8,1,.,3,146*,3,i
CCCCCC(O)C=CC1C(O)CC(O)C1CC=CCCCC(=O)O (stereo unspecified),.,.,.,.,.,-24,.
C(=C\c1ccco1)/c1ccc2ccccc2n1,.,1,.,-19,54*,12,i
COc1ccc(Nc2n[nH]c(N)c2C(N)=O)cc1,-5,2,-2,-15,65*,5,i
Cc1c(Cl)cccc1NC(=O)CSc1nc(=O)n(CCCN2CCOCC2)c2c1CCCC2,.,.,.,.,.,1,.
CN(C)c1ccc(-c2nnc(-c3cccs3)o2)cc1,7,0,-2,-66,4,-10,.
SMILES,Rad51 HR inh,PERK inh,PKD1 kinase inh,MDM2 E3 inh,Hck Nef HTS,TAG inh,Hck Nef conf
CC(=O)c1ccc2c(c1)C1C=CCC1C(C(=O)O)N2 (stereo unspecified),0,0,-1,-3,74*,.,+
O=S(=O)(c1ccc(Oc2ccc(S(=O)(=O)N(CCO)CCO)cc2)cc1)N(CCO)CCO,-4,1,-6,-8,21,.,.
CCNC(=O)C1CCCN(C(=O)c2ccc(C(F)(F)F)cc2)CC1 (stereo unspecified),.,.,.,.,.,-2,.
O=[N+]([O-])c1ccc(/C=N/NC(=S)Nc2ccc(Cl)cc2Cl)s1,3,0,.,.,47,46,.
NC(Cc1ccc(C(F)(F)F)cc1)c1csc(Nc2ccc(C(=O)NCc3ccco3)cn2)n1 (stereo unspecified),.,.,.,.,.,36,.
O=C(CN1C(=O)/C(=C2\SC(=S)N(C3CCS(=O)(=O)C3)C2=O)c2ccccc21)Nc1ccccc1 (stereo unspecified),-1,1,-14,-19,31,.,.
N=C1/C(=C\c2ccc(-c3cccc(C(=O)O)c3)o2)C(=O)N=C2SC=C(c3ccccc3)N12,-3,0,.,-10,64*,-4,+
CN(c1ccc(OCC(=O)OCC(=O)NCc2ccco2)cc1)S(=O)(=O)c1ccc2ccccc2c1,9,0,-2,5,25,6,.
CC(C)C(=O)Nc1ccc2c(c1)nc(CCN1CCN(C)CC1)n2C,3,3.6*,0,-10,1,.,.
O=C(Nc1cc(S(=O)(=O)N2CCOCC2)ccc1N1CCCC1)c1ccc2c(c1)S(=O)(=O)c1ccccc1C2=O,.,0,-10,.,65*,0,i
Cn1c(=O)c2c(nc(Br)n2CCCc2ccccc2)n(C)c1=O,.,0,13,5,-1,-35,.
CC1CCN(S(=O)(=O)c2ccc3c(c2)C(=NO)c2cc(S(=O)(=O)N4CCC(C)CC4)ccc2-3)CC1,2,1,-12,10,1,84*,.
CCN(CCCNC(=O)c1cn(CC)c2ccc(S(=O)(=O)N(C)C)cc2c1=O)c1cccc(C)c1,-6,0,2,6,1,56*,.
O=C(O)c1ccc(-n2cccc2/C=N\NC(=O)c2cc3cc(Br)ccc3o2)cc1,-7,-1,.,-13,54*,4,i
Cc1cccn2c(=O)c3cc(C(=O)NCc4ccccc4)c(=N)n(CCCN4CCOCC4)c3nc12,.,.,.,.,.,28,.
O=C(O)c1cc(-c2ccc(/C=C3/SC(=S)N(Cc4ccccc4)C3=O)o2)ccc1Cl,i,0,2,-1,141*,-3,+
COc1ccc(C(=O)Nc2ccccc2C(=O)NC(Cc2ccc(O)cc2)C(=O)NNC(=O)c2ccccc2Cl)cc1 (stereo unspecified),4,1,-17,-8,66*,.,i
COc1cc(OC)cc(C(=O)Nc2nnc(SCC(=O)NCc3ccco3)s2)c1,.,.,.,.,.,19,.
O=C(O)CSc1cc(C(=O)c2cc(F)ccc2O)cn2c(=O)c3c(-c4ccccc4)csc3nc12,.,0,.,-9,52*,-7,.
